KCNK3 inh – human KCNK3 channel inhibitors, primary screen, CHO cells, FluxOR thallium flux, B-score; actives 0.84% (n = 340,000); B-score at 10 µM; AID 602410, 2012; FluxOR fluorescence; hits give low values;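 active = B-score under library mean minus 4 SD, starting fluorescence ratio at most library mean plus 5 SD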;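 also: more negative B-score means stronger inhibition of thallium flux through KCNK3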
KCNK9 inh – KCNK9 potassium channel inhibitors, primary screen, HEK293 cells, thallium flux | Potassium channel subfamily K member 9 (Homo sapiens), Q9NPC2 | FluxOR thallium flux fluorescence; hits give low values | B-score at 10 µM | actives 1.2% (n = 310,000) | AID 488922, 2010;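 active = ratio B-score over 3 SD below the library mean, with starting fluorescence within 5 SD of its mean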;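 also: negative B-score means less thallium flux so channel inhibition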
KCNQ1 pot – potentiators or activators of KCNQ1 channel, primary screen, cell-based, thallium flux, high-throughput. B-score at 10 µM. AID 2648, 2010. CHO-K1 KCNQ1, thallium flux FluxOR fluorescence; hits give high values. actives 0.35% (n = 310,000);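 active = fluorescence ratio B-score, a plate-corrected score, at least three library SD, with initial intensity B-score within 5 SD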
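System: Stable KCNQ1 CHO-K1 line | Incubation: 90 min dye loading and 20 min compound exposure, both at room temperature | Measure: Ratio B score | Medium: Assay buffer for compound exposure, DMSO matched across wells | Compound dosing: Single-concentration screen | Probe or stimulus: K+/Tl+ depolarizing stimulus | Measured by: Kinetic FluxOR fluorescence, 10 s baseline plus 110 s post-stimulus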
KCNQ1 inh – inhibitors of human KCNQ1 channel, primary screen, cell-based, thallium flux, high-throughput. Potassium voltage-gated channel subfamily KQT member 1 (Homo sapiens), P51787. actives 1.3% (n = 310,000). CHO-K1 KCNQ1, FluxOR thallium flux fluorescence; hits give high values. B-score at 10 µM;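 active = compounds whose thallium flux B-score, printed positive for inhibition, exceeds three library SD while starting fluorescence stays within three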;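 also: channel opened by potassium depolarization with thallium stimulus after 20 min compound exposure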
KCC2 mod – KCC2 cotransporter modulators, thallium flux, primary screen, cell-based, HEK293 KCC2, FluoZin-2 fluorescence, MLSMR; Solute carrier family 12 member 5 (Homo sapiens), Q9H2X9; KCC2 cells, thallium flux FluoZin-2 fluorescence; B-score of Tl+ flux slope (higher = more flux/activation; lower = inhibition) at 10 µM; actives 2.2% (n = 190,000);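 active = thallium flux slope and its plate-corrected score both differing from the plate sample mean at a set confidence after two filtering rounds, in either direction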;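 also: slope of fluorescence scaled to starting intensity during 10 to 20 s after thallium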
hERG protect – hERG rescue from dofetilide block, primary screen, cell-based, CHO-hERG, FluxOR thallium flux, dofetilide IC70; AID 1511, 2009; dofetilide IC70 present; activation (rescue from dofetilide block), less the hit threshold, % at 10 µM; actives 0.51% (n = 310,000);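 active = activation above the mean of controls blocked by dofetilide plus 5 SD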;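 also: thallium influx through hERG after potassium depolarization seen as dye fluorescence rise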
Target sequence (Q12809 whole entry, looked up): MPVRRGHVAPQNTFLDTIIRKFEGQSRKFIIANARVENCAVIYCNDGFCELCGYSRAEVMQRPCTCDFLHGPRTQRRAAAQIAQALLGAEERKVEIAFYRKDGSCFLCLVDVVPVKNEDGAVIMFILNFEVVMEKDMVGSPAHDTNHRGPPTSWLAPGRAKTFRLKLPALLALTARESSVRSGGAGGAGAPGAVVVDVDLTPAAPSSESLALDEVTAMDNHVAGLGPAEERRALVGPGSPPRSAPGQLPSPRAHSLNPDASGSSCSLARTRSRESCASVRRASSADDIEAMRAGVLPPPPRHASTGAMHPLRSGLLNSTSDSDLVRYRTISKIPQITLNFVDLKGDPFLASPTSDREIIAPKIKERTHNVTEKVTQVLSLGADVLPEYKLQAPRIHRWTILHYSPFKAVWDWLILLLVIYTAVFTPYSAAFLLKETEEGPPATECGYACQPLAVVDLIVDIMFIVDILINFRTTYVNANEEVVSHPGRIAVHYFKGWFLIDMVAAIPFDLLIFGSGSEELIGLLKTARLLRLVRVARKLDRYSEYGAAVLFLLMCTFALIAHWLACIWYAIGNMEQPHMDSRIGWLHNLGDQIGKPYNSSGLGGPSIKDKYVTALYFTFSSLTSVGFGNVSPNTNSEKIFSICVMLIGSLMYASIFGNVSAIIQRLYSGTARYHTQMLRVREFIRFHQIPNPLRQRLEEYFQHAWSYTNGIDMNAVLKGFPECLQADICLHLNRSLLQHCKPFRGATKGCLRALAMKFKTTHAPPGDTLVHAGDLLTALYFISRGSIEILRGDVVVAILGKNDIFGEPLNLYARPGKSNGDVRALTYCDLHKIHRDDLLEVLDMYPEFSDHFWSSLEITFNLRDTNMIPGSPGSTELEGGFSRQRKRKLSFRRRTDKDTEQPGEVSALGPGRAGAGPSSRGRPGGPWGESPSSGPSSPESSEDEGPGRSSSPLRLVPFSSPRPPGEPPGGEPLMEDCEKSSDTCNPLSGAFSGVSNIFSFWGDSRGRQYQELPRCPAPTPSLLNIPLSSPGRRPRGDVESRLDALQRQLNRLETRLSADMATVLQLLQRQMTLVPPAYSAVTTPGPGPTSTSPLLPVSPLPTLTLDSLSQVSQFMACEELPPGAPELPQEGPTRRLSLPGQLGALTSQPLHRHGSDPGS
* marks the source's active call; other numbers are inactive results; i = inactive; . = no result shown; ! = not confirmed by another sample. A selection: hits, their analogues and other compounds. The true share with any hit is near 4.1%.

SMILES	KCNK3 inh	KCNK9 inh	KCNQ1 pot	KCNQ1 inh	KCC2 mod	hERG protect
COc1ccc(-c2noc(CSc3nnc(CCc4ccccc4)n3-c3ccccc3)n2)cc1OC	-9.66*	i	i	i	-0.0127	-12.4
CCCn1nc(C(=O)N2CCN(S(=O)(=O)c3ccc(C)c(C)c3)CC2)c2ccccc2c1=O	-9.51*	.	.	.	.	.
CCC(C)N(CC(=O)NCc1ccc(OC)cc1)C(=O)c1csnn1 (centres undefined)	i	i	i	i	0.0136	-13.9
COc1ccc(CCNC(=O)C(=O)NCC2OCCN2S(=O)(=O)c2ccc3c(c2)OCCO3)cc1 (centres undefined)	i	i	i	i	.	-4.9
O=C1CC(c2ccccc2)(c2ccccc2)c2ccccc21	i	.	.	.	.	.
C=CCn1c(=S)[nH]c2ccc(Br)cc2c1=O	i	i	19*	i	51.6*	10.1*
CCOC(=O)c1cc(NC(=O)c2cccs2)ccc1N1CCOCC1	i	i	i	i	-0.0734	4.7*
CCN(CC(=O)Nc1c(F)cccc1F)C(=O)/C=C/c1ccc2ccccc2n1	i	i	i	i	.	-16.7
CCOC(=O)N1CCN(C(=O)NC23CC4CC(CC(C4)C2)C3)CC1	i	i	i	i	-3.41*	-6.3
OCCN(CCO)c1ccc(C(c2ccccc2Cl)c2ccc(N(CCO)CCO)cc2Cl)c(Cl)c1	i	i	11*	i	0.353	-10.0
CCCCCC[n+]1c(-c2ccccc2)csc1Nc1ccccc1	i	i	i	i	-0.177	-4.2
Cc1ccc(Cl)cc1N1CCN(C(=O)C2(S(=O)(=O)c3ccc(Cl)cc3)CC2)CC1	i	i	i	6*	0.335	-11.2
CCOC(=O)C1=C(Nc2ccccc2)CC(C)(O)C(C(=O)OCC)C1c1ccc(Cl)cc1 (centres undefined)	-9.94*!	.	.	.	0.339	.
CN(CC(=O)Nc1ccc(OC(F)(F)F)cc1)C1CCCCC1	i	i	i	i	0.154	-6.1
CCN(C(=O)c1ccc(C(C)(C)C)cc1)c1nnc(Cn2nnc3ccccc32)s1	i	i	i	7*	-2.54	-20.5
CC12CCC(C(=O)N(CSC(=S)N/N=C\c3ccccc3O)C1=O)C2(C)C (centres undefined)	i	i	i	i	12.7*	-11.5
Cc1ccccc1NC(=O)c1oc(=O)c2ccccc2c1-c1ccccc1	i	i	i	i	-0.0534	-5.8
CSC1=NSC2=NC(=O)/C(=C/c3coc4ccc(O)cc4c3=O)C(=N)N12	i	i	i	9*	i	-46.7
Cc1cc(C)nc(Sc2c(C)n[nH]c2C)n1	i	i	i	i	1.35	5.1*
COc1ccc(OC)c(NC(=O)c2c(NC(=O)c3ccco3)sc3c2CCC3)c1	.	-7.54*	i	i	0.457	-9.1
COc1cccc(OC)c1C(=O)Nc1ccc2c(c1)CCCN2S(=O)(=O)c1ccc(C)cc1	i	i	i	i	.	-4.7
CC1(C)C(c2ccccc2)=NC(c2ccccc2)N1O (centres undefined)	i	i	i	i	1.59	-8.8
O=C(Oc1cccc([N+](=O)[O-])c1)c1ccc2c(=O)n3c(nc2c1)CCC3	i	.	.	.	.	.
CCN(CC)C(=O)c1sc2nc(-c3cccs3)cc(-c3ccc(Cl)cc3)c2c1N	i	i	i	i	i	-7.2
O=C(c1ccccc1NS(=O)(=O)c1cccc2cccnc12)N1CCOCC1	i	i	i	i	1.5	-8.6
SMILES	KCNK3 inh	KCNK9 inh	KCNQ1 pot	KCNQ1 inh	KCC2 mod	hERG protect
O=C(NCc1ccccc1)c1ccc(NC(=O)C2CCCC2)cc1	i	.	.	.	.	.
CCOc1ccc(S(=O)(=O)N2CCCC(C(=O)Nc3cccc(C)c3)C2)cc1 (centres undefined)	i	i	i	i	.	-6.8
O=C(c1ccc(Cl)cc1)C1CCN(CC(=O)N2CCCCC2)CC1	i	i	i	i	.	-5.4
CCOc1ccc(NC(=O)CN(C)C(=O)C2CCCO2)cc1OCC (centres undefined)	i	.	.	.	.	.
CCOC(=O)c1cc(C)[nH]c(=S)c1C#N	i	i	i	i	.	-14.9
COc1ccc(-n2cc(-c3ccccc3)c3c(NN4CCOCC4)ncnc32)cc1	i	i	i	9*	-0.203	-25.3
O=C(NC(=S)Nc1ccc(N2CCOCC2)c(Cl)c1)c1sc2ccccc2c1Cl	i	i	21*	i	2.85	21.1*
CCN1C(=O)[C@@H]2[C@@H](c3ccc(SC4CCCCC4)c(OC)c3)N3CCCC[C@@]3(C(=O)OC)[C@@H]2C1=O	i	.	.	.	.	.
O=C(CN1C(=O)NC2(CCCCCCC2)C1=O)Nc1ccc(Br)cc1Br	i	.	.	.	.	.
C=CCn1c(SCC(O)Cn2c3ccccc3c3ccccc32)nnc1-c1ccco1 (centres undefined)	i	-7.17*	i	i	-1.55	-9.0
CCCC(=O)N1CCN(c2ccc([N+](=O)[O-])c(NC(C)c3ccccc3)c2)CC1 (centres undefined)	i	i	i	i	-4.57*	-16.9
O=C(CN1C(=O)S/C(=C\c2ccccc2)C1=O)Nc1cc([N+](=O)[O-])ccc1O	i	i	i	8*	.	-7.0
CCCCCCNc1nc(NCc2ccco2)nc(OCC)n1	i	-6.89*	i	i	-1.66	-7.0
COc1ccc(C2C(C(=O)c3cccs3)=C(O)C(=O)N2c2nnc(C)s2)cc1OC (centres undefined)	i	i	i	11*	-0.725	-9.5
Cc1ccc(C)c(N2CCN(c3ncccc3[N+](=O)[O-])CC2)c1	i	-6.63*	i	i	.	-15.1
c1ccc2c(c1)[nH]c1ccccc12	i	i	i	i	.	-4.3
CC(C)c1ccc(N(C(=O)c2cc3ccccc3oc2=O)C2C=CS(=O)(=O)C2)cc1 (centres undefined)	i	i	i	i	-2.65	-6.5
CC1CCN(C(=O)/C(=C/c2ccccc2Cl)c2ccccc2)CC1	i	-6.72*	i	i	-1.29	-12.2

Screening data: PubChem BioAssay, several laboratories
